A selection: hits, their analogues and other compounds. The true share with any hit is near 2.3%.
SKN-1 block: inhibitors of C. elegans SKN-1; inhibition, % at 21.8 µM; C. elegans VP596 Pgst-4::GFP/RFP ratio, acrylamide-induced, 24 h; 360,000 tested, 0.49% active;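 active = interference check ratio from 0.5 to 1.5 plus GFP to RFP signal ratio inhibition reaching or exceeding a fixed threshold, cut at about 30% in these data, passing the limit was not always enough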
MT1-MMP act inh: MT1-MMP (human) activation inhibition | AID 651647 | GFP/RFP ratio change, % at 20 µM | HT1080 RFP-PRO-GFP cells, GFP/RFP ratio fluorescence, overnight; percent of plate control window, DMSO zero | 360,000 tested, 0.061% active;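 active = GFP/RFP ratio change of at least 30% with cell ATP level not reduced by more than half and red fluorescence within 50% of control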
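Assay system: HT1080 RFP-PRO-GFP cells | Dosing: 20 µM single dose, 1% DMSO | Incubation: Cells overnight before dosing, compound overnight, 37 °C, 5% CO2 | Evaluation: GFP/RFP fluorescence ratio | Control set: DMSO-only wells and HT1080 RFP-L50D-GFP cell wells as references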
MPTP block: permeability transition pore inhibition; isolated mouse mitochondria, Ca2+ swelling absorbance, 30 min; 360,000 tested, 1.4% active; inhibition, % at 10 µM;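 active = inhibition of 50% or more, scaled per plate between neutral and stimulator controls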;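 also: 0% = DMSO wells given calcium and 100% = 1 mM EGTA wells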
ATG4B inh: blocks human ATG4B protease cleavage of LC3 substrate. Q9Y4P1. ATG4B cleavage of LC3-PLA2, NBD-HPC fluorescence, 1 h. inhibition, % at 8.33 µM. 340,000 tested, 0.51% active; in the data active = inhibition above about 40%
Target sequence (Q9Y4P1 whole entry, looked up): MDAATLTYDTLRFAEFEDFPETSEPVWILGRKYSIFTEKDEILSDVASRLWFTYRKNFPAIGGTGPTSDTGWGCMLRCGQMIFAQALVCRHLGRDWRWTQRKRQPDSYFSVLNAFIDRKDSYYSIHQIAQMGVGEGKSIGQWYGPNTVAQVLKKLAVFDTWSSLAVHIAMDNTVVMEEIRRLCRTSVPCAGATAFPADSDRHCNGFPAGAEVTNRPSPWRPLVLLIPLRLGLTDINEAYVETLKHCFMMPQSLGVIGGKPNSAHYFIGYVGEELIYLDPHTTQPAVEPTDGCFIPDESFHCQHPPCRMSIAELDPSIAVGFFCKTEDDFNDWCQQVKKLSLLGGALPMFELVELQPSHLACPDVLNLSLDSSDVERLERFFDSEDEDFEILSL
* = called active by the depositor; / = no result shown.

SMILES | SKN-1 block | MT1-MMP act inh | MPTP block | ATG4B inh
Fc1ccc(-c2nnn(Cc3nc4ccccc4s3)n2)cc1 | 37* | 1 | 1 | 4
COc1cc(OC)cc(C(=O)NCCC(=O)NCCc2ccc(OC)c(OC)c2)c1 | 8 | -3 | 2 | -2
CCCCn1c(CN2CCN(c3cccc(Cl)c3)CC2)nc2c1c(=O)n(C)c(=O)n2C | 9 | -2 | 36 | -7
CC1=NOC(=O)/C1=C/c1ccc(-c2ccc(Cl)cc2)o1 | 37* | -6 | 1 | /
Cc1cccc(NC(=O)CNC(=O)c2cccc(-n3cccc3)c2)c1C | -6 | 1 | 0 | 14
COCCNCCCCOc1ccc(Br)cc1C | 10 | 5 | 0 | 6
O=C(NCCCNc1ccc(C(F)(F)F)cc1[N+](=O)[O-])c1cc(F)c(F)cc1Cl | 1 | 9 | 1 | -4
O=C(Nc1nncs1)C1CC(=O)N(CCc2ccc(F)cc2)C1 (stereo not drawn) | -3 | -1 | -4 | -10
COCCNC(=O)c1ccc(-c2ccc(OC)cc2C)c2ccoc12 | 36* | 0 | -2 | /
O=C(Nc1ccc(Br)cc1Cl)c1cnccn1 | 61* | -5 | -1 | 0
O=S(NCc1ccco1)C12CC3CC(CC(C3)C1)C2 (stereo not drawn) | 5 | -5 | 1 | -12
CCc1ccc(-c2nn(-c3cc(Cl)ccc3[N+](=O)[O-])c(=O)c3ccccc23)cc1 | 37* | -4 | -2 | -4
O=C(Nc1ccccc1)Nc1nnc(-c2ccccc2)s1 | 15 | 4 | 22 | -3
CN(C)S(=O)(=O)c1cccc(-c2nn(-c3ccccc3)cc2/C=C(\C#N)c2nc3ccccc3[nH]2)c1 | 11 | -11 | 8 | -8
Cc1cc2nn(-c3ccc(F)cc3)nc2cc1N | 39* | -3 | 3 | 4
CCSc1nnc(-c2ccc(Cl)cc2Cl)o1 | 67* | -3 | 0 | -1
CCCCCCCCN1C(=O)[C@H](CC(=O)N2CCOCC2)C[C@@]2(C(=O)OC)CCCCC=C12 | 11 | 0 | 0 | /
Cc1c(NC(=O)/C(C#N)=C/c2ccc(-c3ccccc3Cl)o2)c(=O)n(-c2ccccc2)n1C | -3 | 9 | 1 | -13
CCOc1cc(CNCc2cccs2)cc(Br)c1OCC | -7 | 2 | 14 | 2
CCC1NC(=O)c2cc3ccccc3cc2-n2c1nc1ccc(F)cc1c2=O (stereo not drawn) | 9 | 0 | -1 | /
Fc1ccc(COc2ccc(-c3nnco3)cc2)c(Cl)c1 | 87* | 2 | -2 | 5
CC(C)COc1ccc(-c2nnc(-c3ccco3)o2)cc1 | 43* | 4 | 5 | 7
CCCCCC(=O)Nc1cc(S(=O)(=O)O)cc2cc(S(=O)(=O)O)cc(O)c12 | 15 | -3 | -1 | 43*
COc1ccc(CCN2C(=O)CCC2(C)c2nnnn2Cc2ccccc2)cc1OC (stereo not drawn) | 1 | 2 | 0 | /
CC1OC(c2ccccc2)OC2COC(c3ccccc3)OC12 (stereo not drawn) | 36* | -1 | -1 | 2
SMILES | SKN-1 block | MT1-MMP act inh | MPTP block | ATG4B inh
Cc1ccc(C(C)C)c(OC(=O)/C=C/c2ccccc2)c1 | 1 | 0 | 4 | 18
CN1CCN(c2ccccc2NC(=O)c2cccc(OCc3ccccc3)c2)CC1 | 4 | -13 | 1 | 9
CCN(CC)S(=O)(=O)c1ccc(N2CCOCC2)c(NC(=O)COc2ccccc2)c1 | 9 | 0 | -3 | 26
Cc1ccc2nc(N/C(=N/S(=O)(=O)c3ccc(F)cc3)c3ccccc3)sc2c1 | 5 | 6 | 28 | 8
O=C(c1ccco1)N1CCN(C/C=C/c2ccccc2)CC1 | 35* | 2 | 0 | 2
COC(=O)C1CCN(S(=O)(=O)c2ccc(Br)s2)CC1 | -15 | -2 | -1 | -9
COc1ccc(Cl)cc1C(=O)Nc1ccccc1N1CCCCC1 | 35* | -5 | 0 | -1
Cc1cc(C)c2ccc3c(C)c(C)nc3c2[nH]1 | 53* | -10 | 2 | -1
O=C(CSc1nnc(COc2cccc3ccccc23)o1)N1c2ccccc2CCc2ccccc21 | 45* | -9 | 2 | -16
O=C(CN1CCN(S(=O)(=O)N2CCCCC2)CC1)Nc1cc(Cl)cc(Cl)c1 | 37* | 3 | 2 | -5
COc1ccc(NC(=O)CN2C(=O)/C(=C3\SC(=S)N(C4CCS(=O)(=O)C4)C3=O)c3ccccc32)cc1 (stereo not drawn) | 10 | -4 | 5 | 2
O=C(Nc1cc(C(F)(F)F)ccc1N1CCCCC1)C1=COCCO1 | 39* | 0 | -1 | /
COc1cc2c(cc1NC(=O)c1cccnc1)CCCC2 | 38* | -7 | 3 | -10
COc1ccc(C(C(=O)NC2CCCC2)N(C(=O)c2snc(-c3ccc(F)cc3)c2N)c2ccc(F)cc2)cc1 (stereo not drawn) | 46* | -1 | 4 | -11
Nc1ccc(C=C2C=Cc3ccccc32)cc1 | 52* | 3 | 3 | -10
CC(C)Oc1cc(F)ccc1-c1cc(C(=O)NC2CCCCC2)[nH]n1 | 23 | -6 | 1 | /
COc1ccc(-n2c(SCC(=O)N3CCOCC3)nc3ccccc3c2=O)cc1 | -4 | -3 | 0 | -3
N#CC1=C(SCC(=O)NC2CC2)NC(=O)C(C#N)C12CCCCC2 (stereo not drawn) | 5 | 6 | 0 | 1
O=C1/C(=C\c2cccnc2)CCc2ccccc21 | 20 | -10 | -2 | 6
CCOC(=O)CSc1n[nH]c(=S)s1 | -4 | 4 | 1 | -4
S=C(NCc1ccc2c(c1)OCO2)Nc1ccc(-c2nc3ccccc3[nH]2)cc1 | 0 | 9 | 3 | 4
O=C1CCC(C(=O)OCC(=O)N2N=C3/C(=C\c4ccccc4)CCCC3C2c2ccccc2)N1 (stereo not drawn) | 37* | 0 | -4 | -4
Cc1ccc(CSc2nnc(-c3ccco3)o2)cc1 | 82* | 9 | 4 | 3
COC(=O)c1ccccc1NC(=O)c1sc(Cl)nc1C | 4 | 1 | -1 | -8
Cc1ccc2cc3c(NC(=O)c4cccnc4)nn(C)c3nc2c1 | 40* | 6 | -3 | 1
CCOc1ccc(NC(=O)CCN2CCN(C)CC2)cc1 | 37* | -2 | 1 | 0
Cc1cc(OCc2cccc(Cl)c2)c(C)cc1CN1CCOCC1 | 72* | -2 | 5 | -20

Bioassay records as filed in PubChem.
